Laboratory results reported in ChEMBL document CHEMBL1156038 (J Med Chem, 2009).
The source made the active and inactive calls. No cut-off for these calls is given here.

Experiments:
[1] = species: Rattus norvegicus; experiment: Inhibition of [3H]adenine binding to adenine 1 receptor in rat brain cortical membrane at 100 uM by liquid scintillation counting; type: cell membranes
Summary of the method: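 Aqueous solutions were autoclaved or heated >90 °C for ≥10 min to destroy bacterial binding sites. […] Filtered on GF/B with ice-cold Tris washes, then scintillation counted. Percent inhibition ± SEM.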

[2] = Displacement of [3H]adenine from adenine 1 receptor in HEK293 cells by liquid scintillation counting; type: cell-based, Homo sapiens
[3] = test system: HEK293; experiment: Inhibition of [3H]adenine binding to adenine 1 receptor in HEK293 cells at 100 uM by liquid scintillation counting; type: cell-based; details: Homo sapiens
[4] = test system: HEK293; experiment: Selectivity ratio of Ki for adenine 1 receptor in HEK293 cells to Ki for adenine 1 receptor in rat brain cortical membrane; type: cell-based
[5] = test system: 1321-N1; experiment: Agonist activity at rat adenine 1 receptor expressed in human 1321N1 cells assessed as inhibition of isoproterenol-induced [3H]cAMP formation at 250 uM by scintillation counting; type: functional, cell-based
Summary of the method: (§1)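 1321N1 astrocytoma cells stably expressing rat Ade1R (retroviral pLXSN, G418 800 μg/mL), grown on 24-well plates. Cells washed and held 2 h at 37 °C in HBSS pH 7.3. Compound added together with 3 nM isoproterenol for 10 min at 37 °C, then stopped with hot EDTA/Triton lysis. cAMP measured by [3H]cAMP competition with calf adrenal binding protein and filtration, read against a 0–40 pmol standard curve. Result given as % of isoproterenol alone; n = 3.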

[6] = test system: 1321-N1; experiment: Inhibition of [3H]adenine uptake at rat adenine 1 receptor expressed in human 1321N1 cells at 100 uM after 1 min by liquid scintillation counting; type: cell-based
[7] = species: Rattus norvegicus; experiment: Inhibition of [3H]adenine binding to adenine 1 receptor in rat brain cortical membrane at 30 uM by liquid scintillation counting; type: cell membranes
[8] = species: Rattus norvegicus; experiment: Inhibition of [3H]adenine binding to adenine 1 receptor in rat brain cortical membrane at 250 uM by liquid scintillation counting; type: cell membranes
[9] = Agonist activity at rat adenine 1 receptor expressed in human 1321N1 cells assessed as inhibition of isoproterenol-induced [3H]cAMP formation at 50 uM by scintillation counting relative to adenine; type: functional; summary of the method: as §1
[10] = Agonist activity at rat adenine 1 receptor expressed in human 1321N1 cells assessed as inhibition of isoproterenol-induced [3H]cAMP formation at 250 uM by scintillation counting relative to adenine; type: functional; summary of the method: as §1
[11] = test system: 1321-N1; experiment: Antagonist activity at rat adenine 1 receptor expressed in human 1321N1 cells assessed as change in adenine IC50 for inhibition of isoproterenol-induced [3H]cAMP formation at 10 uM by scintillation counting; type: functional, cell-based
Summary of the method: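 Retrovirally transduced 1321N1 astrocytoma cells stably expressing rat Ade1R, 24-well culture, washed and preincubated in Hepes-buffered HBSS pH 7.3, 2 h, 37 °C. […] Hot EDTA/Triton lysis. cAMP measured by competition with [3H]cAMP for calf adrenal binding protein, filtered, scintillation counting.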

[12] = test system: 1321-N1; experiment: Agonist activity at rat adenine 1 receptor expressed in human 1321N1 cells assessed as inhibition of isoproterenol-induced [3H]cAMP formation at 500 uM by scintillation counting; type: functional, cell-based; summary of the method: as §1
[13] = test system: HEK293; experiment: Selectivity ratio of Ki for adenine 1 receptor in rat brain cortical membrane to Ki for adenine 1 receptor in HEK293 cells; type: cell-based
[14] = test system: 1321-N1; experiment: Agonist activity at rat adenine 1 receptor expressed in human 1321N1 cells assessed as inhibition of isoproterenol-induced [3H]cAMP formation at 30 uM by scintillation counting; type: functional, cell-based; summary of the method: as §1
[15] = test system: 1321-N1; experiment: Activity at rat adenine 1 receptor expressed in human 1321N1 cells assessed as complete inhibition of cAMP formation at 250 uM; type: cell-based; summary of the method: as §1
[16] = test system: 1321-N1; experiment: Inhibition of [3H]adenine uptake at rat adenine 1 receptor expressed in human 1321N1 cells at 1 mM after 1 min by liquid scintillation counting; type: cell-based
[17] = Agonist activity at rat adenine 1 receptor expressed in human 1321N1 cells assessed as inhibition of isoproterenol-induced [3H]cAMP formation at 1 uM by scintillation counting; type: functional
[18] = test system: 1321-N1; experiment: (§2) Agonist activity at rat adenine 1 receptor expressed in human 1321N1 cells assessed as inhibition of isoproterenol-induced [3H]cAMP formation by scintillation counting; type: functional, cell-based
[19] = as §2; type: functional, cell-based

| Compound | inhibition [1] | Ki [2] | Ratio Ki [4] | also measured |
| --- | --- | --- | --- | --- |
| CCn1cnc2c(OCCc3ccccc3)ncnc21 | 4% | – | – | – |
| Nc1ncnc2c1ncn2CCc1cccnc1 | – | > 100 µM | 1.3 | inhibition [3]: 41% |
| Nc1ncnc2c1ncn2CCN1CCOCC1 | – | 5.49 µM | 1.8 | inhibition [5]: Active; inhibition [6]: Active |
| Nc1ncnc2[nH]c(C#Cc3ccccc3)nc12 | – | – | – | inhibition [7]: 19% |
| Nc1nc(C#Cc2ccccc2)nc2c1ncn2[C@@H]1O[C@H](CO)[C@@H](O)[C@H]1O | 0% | – | – | – |
| CCNc1ncnc2[nH]cnc12 | – | 100 µM | 6 | inhibition [3]: 59% |
| Nc1ncnc2[nH]c(/C=C/c3ccccc3)nc12 | – | 12.2 µM | 0.67 | – |
| Nc1[nH]cnc2nc(NCc3ccccc3)nc1-2 | – | 32.9 µM | 4.9 | – |
| Nc1ncnc2[nH]c(-c3cccc(C(F)(F)F)c3)nc12 | 23% | – | – | – |
| CCSc1nc2c(N)ncnc2[nH]1 | – | – | – | inhibition [7]: 0% |
| Nc1ncnc2c1ncn2CCN1CCNCC1 | – | > 100 µM | – | inhibition [8]: 28%; inhibition [3]: 0% |
| Nc1ncnc2c1ncn2CCC(=O)O | – | 18.5 µM | 0.9 | – |
| ONc1ncnc2[nH]cnc12 | – | 9.53 µM | 19 | inhibition [6]: Active; Efficacy [9]: 51% |
| Nc1ncnc2[nH]c(N3CCNCC3)nc12 | – | 27.4 µM | 8.4 | inhibition [6]: Active; Efficacy [10]: 52%; Activity [11]: inactive |
| Nc1[nH]ccc2ncnc1-2 | – | 6.68 µM | 1 | – |
| Nc1ncnc2[nH]c(Sc3ccccc3)nc12 | – | – | – | inhibition [7]: 0% |
| Nc1ncnc2c1ncn2[C@H]1C[C@H](O)[C@@H](CO)O1 [DEOXYADENOSINE] | – | > 100 µM | > 9 | inhibition [3]: 29% |
| Nc1ncnc2[nH]c(N3CCCC3)nc12 | – | > 100 µM | > 2.4 | inhibition [3]: 18% |
| Nc1ncnc2[nH]c(-c3ccccc3)nc12 | 16% | – | – | – |
| CN(C)c1nc2c(N)ncnc2[nH]1 | – | 34.1 µM | 14.8 | inhibition [6]: Active; inhibition at 250 µM ([10]; Rattus norvegicus, 1321-N1): 137% |
| Nc1nc2[nH]cnc(N)c-2n1 | – | 0.0341 µM | 0.005 | inhibition [6]: Active; inhibition [12]: Active; Ratio Ki [13]: 190 |
| Nc1ncnc2c1ncn2CC(N)C(=O)O (racemic) | – | 6.23 µM | 0.58 | – |

| Compound | inhibition [1] | Ki [2] | Ratio Ki [4] | also measured |
| --- | --- | --- | --- | --- |
| Nc1ncnc2[nH]c(O)nc12 | – | 110 µM | 4.1 | – |
| OCCNc1ncnc2[nH]cnc12 | – | 100 µM | 4 | inhibition [3]: 58% |
| Nc1ncnc2[nH]ccc12 | 21% | – | – | – |
| Nc1ccnc2[nH]cnc12 | – | 7.89 µM | 0.7 | – |
| CCn1cnc2c(N)nc(OCCc3ccccc3)nc21 | 7% | – | – | – |
| CSc1nc2c(N)ncnc2[nH]1 | – | – | – | inhibition [7]: 10% |
| Nc1nc(Cl)nc2c1ncn2[C@@H]1O[C@H](CO)[C@@H](O)[C@H]1O | 1% | – | – | – |
| Nc1ncnc2c1ncn2CCc1ccncc1 | – | > 100 µM | – | inhibition [8]: 46%; inhibition [3]: 44% |
| CC(=O)Nc1ncnc2[nH]cnc12 | – | 0.515 µM | 0.18 | inhibition [6]: Active; Efficacy [10]: 77%; Ratio Ki [13]: 5.5; Activity [11]: inactive |
| CCCCC(CC)n1cnc2c(N)ncnc21 (stereo not drawn) | 12% | – | – | – |
| CC(C)(C)OC(=O)NCCNc1ncnc2[nH]cnc12 | 21% | – | – | – |
| CCOc1ncnc2c1ncn2C1CCCCC1 | -1% | – | – | – |
| NNc1ncnc2[nH]cnc12 | – | 17.5 µM | 13 | – |
| CCn1cnc2c(NC3CCCC3)ncnc21 | 5% | – | – | – |
| Nc1ncnc2[nH]c(N3CCCCC3)nc12 | – | 31.7 µM | 8.1 | inhibition [6]: Active; inhibition [14]: Active; inhibition [15]: Active |
| NCCNc1ncnc2[nH]cnc12 | 58% | – | – | – |
| CCCSc1nc2c(N)ncnc2[nH]1 | – | – | – | inhibition [7]: 0% |
| Nc1[nH]cnc2ncnc1-2 [ADENINE] | – | 0.0471 µM | – | inhibition [16]: Active; inhibition at 1 µM [17]: 35%; Activity [18]: Dose-dependent effect; IC50 [19]: 0.00829 µM |
| Nc1ncnc2c1ncn2CCc1ccccc1 | – | 100 µM | 2 | inhibition [3]: 57% |
| CCn1cnc2c(N)nc(Cl)nc21 | 1% | – | – | – |
| Nc1ncnc2c1ncn2CCc1ccccn1 | – | 100 µM | > 22 | inhibition [3]: 58% |

Further lines, with some results ahead:

| inhibition [1] | Compound | Ki [2] | Ratio Ki [4] | also measured |
| --- | --- | --- | --- | --- |
| 15% | Nc1ncnc2c1ncn2Cc1ccccc1 | – | – | – |
| 11% | Nc1ncnc2ncn(Cc3ccccc3)c12 | – | – | – |
| 39% | Nc1ncnc2c1N=CC2 | – | – | – |
| 49% | NCCCNc1ncnc2[nH]cnc12 | – | – | – |
| 3% | CCn1cnc2c(N)nc(NCCc3ccccc3)nc21 | – | – | – |
| 3% | CCn1cnc2c(NCCc3ccccc3)ncnc21 | – | – | – |
| 9% | Nc1nc(Cl)nc2c1ncn2[C@H]1C[C@H](O)[C@@H](CO)O1 | – | – | – |
| 4% | CCCCOc1nc(N)c2ncn(CC)c2n1 | – | – | – |
| 5% | CCCCC#Cc1nc(N)c2ncn([C@@H]3O[C@H](CO)[C@@H](O)[C@H]3O)c2n1 | – | – | – |
| -5% | Nc1nc(OCCC2CCCCC2)nc2[nH]cnc12 | – | – | – |
| 0% | O=c1[nH]cnc2cc[nH]c12 | – | – | – |
| -6% | Nc1ncnc2c1ncn2C1CCCCC1 | – | – | – |
| 46% | CC(C)(C)OC(=O)NCCCNc1ncnc2[nH]cnc12 | – | – | – |
| 24% | Nc1nc(OCCc2ccccc2)nc2[nH]cnc12 | – | – | – |
